# Published values from different studies.
# Compare with care: the assays were run in different laboratories.
Compound,test system,conditions,concentration
Cc1ccc2c(c1)C(=O)[C@]1(O)CCN(c3ccc4nc(C)ccc4c3)C1=N2,"mouse, plasma","intraperitoneal, 10 mg/kg, 30 min",700 nM
NCc1cc2c(cc1F)C(=O)N(C1CCC(=O)NC1=O)C2 (stereo not shown),"male CD-1 mouse, plasma","oral, 10 mg/kg, 1 h",81 ng/mL
O=C1CCC(N2Cc3cc(C4CCN(Cc5ccccc5)CC4)ccc3C2=O)C(=O)N1 (stereo not shown),"male CD-1 mouse, plasma","oral, 3 mg/kg, 4.98 min",49.6 ng/mL
O=Cc1cc2c(cc1F)C(=O)N(C1CCC(=O)NC1=O)C2 (stereo not shown),"male CD-1 mouse, plasma","intravenous, 1 mg/kg, 1.02 min",17.2 ng/mL
CC(C)n1ncc2c(C(=O)NCC3(C)CNC3)cc(C3CC3)nc21,"female BALB/c mouse, plasma","intraperitoneal, 50 mg/kg, 1 h",2660 ng/mL
CN(C)C(=O)c1cc2cnc(Nc3ccc(-c4ccc5c(=O)cc(N6CCOCC6)oc5c4)cc3)nc2n1C1CCCC1,"BALB/c mouse, brain","oral, 20 mg/kg, 2 h, single dose",108 ng/g
CC1(C)NC(=O)N(c2ccc(F)c(Br)c2)C1=O,"male Swiss mouse, plasma","oral, 100 mg/kg, 1 h",29700 ng/mL
CC(C)c1cc(C(=O)NCCN)c2cnn(C(C)C)c2n1,"female BALB/c mouse, plasma","intraperitoneal, 50 mg/kg, 30 min",2430 ng/mL
CC(C)(C)S(=O)(=O)c1cc2c(Nc3ccc4scnc4c3)ncnc2cc1OCCOP(=O)(O)O,"BALB/c mouse, plasma","oral, 10 mg/kg, 6 h",21 ng/mL
Cc1nc2ccc(OCc3ccc(C(F)(F)F)cc3)cc2[nH]1,"male BALB/c mouse, brain","oral, 10 mg/kg, 72 h",2.7 ng/g
O=C1CCC(N2Cc3cc(CO)c(F)cc3C2=O)C(=O)N1 (stereo not shown),"male CD-1 mouse, plasma","intravenous, 1 mg/kg, 4 h",1.7 ng/mL
CC1(C)NC(=O)N(c2ccc(F)c(S(C)(=O)=O)c2)C1=O,"male Swiss mouse, plasma","oral, 100 mg/kg, 48 h",20 ng/mL
OCc1nc2ccc(NCc3ccc(C(F)(F)F)cc3)cc2[nH]1,"male BALB/c mouse, brain","intravenous, 1 mg/kg, 6 h",26.1 ng/g
